# In ChEMBL document CHEMBL1138555, “N-acylated and N,N'-diacylated imidazolidine-2-thione derivatives and N,N'-diacylated tetrahydropyrimidine-2(1H)-thione analogues: synthesis and antiproliferative activity” (Eur J Med Chem, 2009):
# What was measured:
# MT4 = assay: Antiproliferative activity against human MT4 cells assessed as reduction of growth by MTT assay; type: functional, cell-based
# Method in brief: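 MT-4 lymphoblastoid T cells (ATCC) in RPMI 1640 with 10% FCS, penicillin/streptomycin, checked for mycoplasma. 1 × 10⁴ mock-infected cells per well with serial dilutions from a 100 mM DMSO stock. Incubated 4 days at 37 °C, viable cells counted by MTT. IC50 versus untreated controls by linear regression. Mean of three separate experiments.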
# HL-60(TB) = assay: Growth inhibition of human HL-60(TB) cells after 48 hrs by sulforhodamine B assay; type: functional; conditions: HL-60, 48 h
# Method in brief: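 NCI 60-cell-line screen protocol: cells exposed to compound at five 10-fold dilutions from 10^-4 to 10^-8 M for the last 48 h of a 72 h incubation. Sulforhodamine B protein assay estimated viability/growth. GI50 (50% growth inhibition) derived; where not reached or exceeded, reported as greater or less than the highest or lowest concentration tested.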
# K562 = assay: Growth inhibition of human K562 cells after 48 hrs by sulforhodamine B assay; type: functional; conditions: K562, 48 h
# Method in brief: (§1)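 NCI screen panel. Five 10-fold concentrations from 10^-4 to 10^-8 M. Exposure for the last 48 h of a 72 h incubation. Growth estimated by sulforhodamine B protein assay. GI50 is the concentration giving 50% growth inhibition. Where that level was not reached or was exceeded, the value is given as above or below the highest or lowest concentration tested.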
# MOLT-4 = assay: Growth inhibition of human MOLT4 cells after 48 hrs by sulforhodamine B assay; type: functional; conditions: MOLT-4, 48 h; method in brief: as §1
# [1] = Growth inhibition of human […] cells after 48 hrs by sulforhodamine B assay; type: functional; method in brief: as §1
# SR = assay: Growth inhibition of human SR cells after 48 hrs by sulforhodamine B assay; type: functional
# Method in brief: (§2)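 NCI in vitro panel screen. Compounds tested at five 10-fold dilutions, 10^-4 to 10^-8 M. Cells in 96-well plates were exposed for the last 48 h of a 72 h incubation. Viability/growth was read by sulforhodamine B protein assay. GI50 is the concentration giving 50% growth inhibition. Values beyond the tested range are reported as greater or less than the maximum or minimum concentration.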
# A549 = assay: Growth inhibition of human A549 cells after 48 hrs by sulforhodamine B assay; type: functional; conditions: A549, 48 h; method in brief: as §1
# EKVX = assay: Growth inhibition of human EKVX cells after 48 hrs by sulforhodamine B assay; type: functional; method in brief: as §1
# HOP-92 = assay: Growth inhibition of human HOP92 cells after 48 hrs by sulforhodamine B assay; type: functional; conditions: HOP-92, 48 h; method in brief: as §1
# NCI-H23 = assay: Growth inhibition of human NCI-H23 cells after 48 hrs by sulforhodamine B assay; type: functional; conditions: NCI-H23, 48 h; method in brief: as §1
# NCI-H322M = assay: Growth inhibition of human NCI-H322M cells after 48 hrs by sulforhodamine B assay; type: functional; method in brief: as §1
# NCI-H460 = assay: Growth inhibition of human NCI-H460 cells after 48 hrs by sulforhodamine B assay; type: functional; conditions: NCI-H460, 48 h; method in brief: as §1
# NCI-H522 = assay: Growth inhibition of human NCI-H522 cells after 48 hrs by sulforhodamine B assay; type: functional; conditions: NCI-H522, 48 h; method in brief: as §1
# HCT-116 = assay: Growth inhibition of human HCT116 cells after 48 hrs by sulforhodamine B assay; type: functional; conditions: HCT-116, 48 h; method in brief: as §1
# HCT-15 = assay: Growth inhibition of human HCT15 cells after 48 hrs by sulforhodamine B assay; type: functional; conditions: HCT-15, 48 h; method in brief: as §1
# HT-29 = assay: Growth inhibition of human HT-29 cells after 48 hrs by sulforhodamine B assay; type: functional; conditions: HT-29, 48 h; method in brief: as §1
# KM12 = assay: Growth inhibition of human KM12 cells after 48 hrs by sulforhodamine B assay; type: functional; conditions: KM12, 48 h; method in brief: as §1
# SW-620 = assay: Growth inhibition of human SW620 cells after 48 hrs by sulforhodamine B assay; type: functional; conditions: SW-620, 48 h; method in brief: as §2
# SF-268 = assay: Growth inhibition of human SF268 cells after 48 hrs by sulforhodamine B assay; type: functional; conditions: SF-268, 48 h; method in brief: as §1
# SF-295 = assay: Growth inhibition of human SF295 cells after 48 hrs by sulforhodamine B assay; type: functional; conditions: SF-295, 48 h; method in brief: as §1
# U-251 = assay: Growth inhibition of human U251 cells after 48 hrs by sulforhodamine B assay; type: functional; conditions: U-251, 48 h; method in brief: as §2
# Malme-3M = assay: Growth inhibition of human MALME-3M cells after 48 hrs by sulforhodamine B assay; type: functional; method in brief: as §1
# M14 = assay: Growth inhibition of human M14 cells after 48 hrs by sulforhodamine B assay; type: functional; conditions: M14, 48 h; method in brief: as §1
# SK-MEL-2 = assay: Growth inhibition of human SK-MEL-2 cells after 48 hrs by sulforhodamine B assay; type: functional; conditions: SK-MEL-2, 48 h; method in brief: as §1
# SK-MEL-28 = assay: Growth inhibition of human SK-MEL-28 cells after 48 hrs by sulforhodamine B assay; type: functional; conditions: SK-MEL-28, 48 h; method in brief: as §1
# SK-MEL-5 = assay: Growth inhibition of human SK-MEL-5 cells after 48 hrs by sulforhodamine B assay; type: functional; conditions: SK-MEL-5, 48 h; method in brief: as §1
# UACC-257 = assay: Growth inhibition of human UACC257 cells after 48 hrs by sulforhodamine B assay; type: functional; conditions: UACC-257, 48 h; method in brief: as §2
# UACC-62 = assay: Growth inhibition of human UACC62 cells after 48 hrs by sulforhodamine B assay; type: functional; conditions: UACC-62, 48 h; method in brief: as §2
# IGROV-1 = assay: Growth inhibition of human IGROV1 cells after 48 hrs by sulforhodamine B assay; type: functional; conditions: IGROV-1, 48 h; method in brief: as §1
# OVCAR-3 = assay: Growth inhibition of human OVCAR-3 cells after 48 hrs by sulforhodamine B assay; type: functional; conditions: OVCAR-3, 48 h; method in brief: as §1
# OVCAR-4 = assay: Growth inhibition of human OVCAR4 cells after 48 hrs by sulforhodamine B assay; type: functional; conditions: OVCAR-4, 48 h; method in brief: as §1
# OVCAR-8 = assay: Growth inhibition of human OVCAR8 cells after 48 hrs by sulforhodamine B assay; type: functional; conditions: OVCAR-8, 48 h; method in brief: as §1
# SK-OV-3 = assay: Growth inhibition of human SKOV3 cells after 48 hrs by sulforhodamine B assay; type: functional; conditions: SK-OV-3, 48 h; method in brief: as §1
# 786-0 = assay: Growth inhibition of human 786-0 cells after 48 hrs by sulforhodamine B assay; type: functional; conditions: 786-0, 48 h; method in brief: as §1
# ACHN = assay: Growth inhibition of human ACHN cells after 48 hrs by sulforhodamine B assay; type: functional; method in brief: as §1
# CAKI-1 = assay: Growth inhibition of human Caki1 cells after 48 hrs by sulforhodamine B assay; type: functional; conditions: CAKI-1, 48 h; method in brief: as §1
# RXF 393 = assay: Growth inhibition of human RXF393 cells after 48 hrs by sulforhodamine B assay; type: functional; conditions: RXF 393, 48 h; method in brief: as §1
# SN12C = assay: Growth inhibition of human SN12C cells after 48 hrs by sulforhodamine B assay; type: functional; method in brief: as §2
# TK-10 = assay: Growth inhibition of human TK10 cells after 48 hrs by sulforhodamine B assay; type: functional; conditions: TK-10, 48 h; method in brief: as §2
# UO-31 = assay: Growth inhibition of human UO31 cells after 48 hrs by sulforhodamine B assay; type: functional; conditions: UO-31, 48 h; method in brief: as §2
# PC-3 = assay: Growth inhibition of human PC3 cells after 48 hrs by sulforhodamine B assay; type: functional; conditions: PC-3, 48 h; method in brief: as §1
# DU-145 = assay: Growth inhibition of human DU145 cells after 48 hrs by sulforhodamine B assay; type: functional; conditions: DU-145, 48 h; method in brief: as §1
# MCF7 = assay: Growth inhibition of human MCF7 cells after 48 hrs by sulforhodamine B assay; type: functional; conditions: MCF7, 48 h; method in brief: as §1
# MDA-MB-231 = assay: Growth inhibition of human MDA-MB-231 cells after 48 hrs by sulforhodamine B assay; type: functional; conditions: MDA-MB-231, 48 h; method in brief: as §1
# MDA-MB-435 = assay: Growth inhibition of human MDA-MB-435 cells after 48 hrs by sulforhodamine B assay; type: functional; conditions: MDA-MB-435, 48 h; method in brief: as §1
# BT-549 = assay: Growth inhibition of human BT549 cells after 48 hrs by sulforhodamine B assay; type: functional; conditions: BT-549, 48 h; method in brief: as §1
# T47D = assay: Growth inhibition of human T47D cells after 48 hrs by sulforhodamine B assay; type: functional; method in brief: as §2
smiles,measurement,setting,value
N#CC(C#N)=CN1CCN(C(=O)c2ccccc2)C1=S,IC50,MT4,11 µM
same,GI50,HL-60(TB),33.5 µM
same,GI50,K562,79.5 µM
same,GI50,MOLT-4,39.2 µM
same,GI50,[1],35.3 µM
same,GI50,SR,18.8 µM
same,GI50,A549,37.1 µM
same,GI50,EKVX,3.5 µM
same,GI50,HOP-92,56.8 µM
same,GI50,NCI-H23,26.1 µM
same,GI50,NCI-H322M,33.4 µM
same,GI50,NCI-H460,20 µM
same,GI50,NCI-H522,15.9 µM
same,GI50,HCT-116,34 µM
same,GI50,HCT-15,36.4 µM
same,GI50,HT-29,42 µM
same,GI50,KM12,32.3 µM
same,GI50,SW-620,33.7 µM
same,GI50,SF-268,21.3 µM
same,GI50,SF-295,46.2 µM
same,GI50,U-251,38.2 µM
same,GI50,Malme-3M,10.2 µM
same,GI50,M14,37.3 µM
same,GI50,SK-MEL-2,18.4 µM
same,GI50,SK-MEL-28,45.5 µM
same,GI50,SK-MEL-5,23.3 µM
same,GI50,UACC-257,25.3 µM
same,GI50,UACC-62,50.4 µM
same,GI50,IGROV-1,28.2 µM
same,GI50,OVCAR-3,36.4 µM
same,GI50,OVCAR-4,59.3 µM
same,GI50,OVCAR-8,77 µM
same,GI50,SK-OV-3,66.7 µM
same,GI50,786-0,38.9 µM
same,GI50,ACHN,18.8 µM
same,GI50,CAKI-1,28.7 µM
same,GI50,RXF 393,22.7 µM
same,GI50,SN12C,24.6 µM
same,GI50,TK-10,23.3 µM
same,GI50,UO-31,20.4 µM
same,GI50,PC-3,60 µM
same,GI50,DU-145,24.4 µM
same,GI50,MCF7,16.7 µM
same,GI50,MDA-MB-231,36.1 µM
same,GI50,MDA-MB-435,38.8 µM
same,GI50,BT-549,22.8 µM
same,GI50,T47D,89.2 µM
